Active and inactive are the calls of the source. The rule behind the calls is not given here.
What was measured:
[1] = target: T1, Peroxisome proliferator-activated receptor gamma (Homo sapiens, UniProt P37231); assay: Transactivation of GAL4-fused human PPARgamma transfected in HEK293BENA cells after 24 hrs by steady glo-luciferase reporter gene assay; assay type: cell-based
T1 sequence (P37231 whole entry): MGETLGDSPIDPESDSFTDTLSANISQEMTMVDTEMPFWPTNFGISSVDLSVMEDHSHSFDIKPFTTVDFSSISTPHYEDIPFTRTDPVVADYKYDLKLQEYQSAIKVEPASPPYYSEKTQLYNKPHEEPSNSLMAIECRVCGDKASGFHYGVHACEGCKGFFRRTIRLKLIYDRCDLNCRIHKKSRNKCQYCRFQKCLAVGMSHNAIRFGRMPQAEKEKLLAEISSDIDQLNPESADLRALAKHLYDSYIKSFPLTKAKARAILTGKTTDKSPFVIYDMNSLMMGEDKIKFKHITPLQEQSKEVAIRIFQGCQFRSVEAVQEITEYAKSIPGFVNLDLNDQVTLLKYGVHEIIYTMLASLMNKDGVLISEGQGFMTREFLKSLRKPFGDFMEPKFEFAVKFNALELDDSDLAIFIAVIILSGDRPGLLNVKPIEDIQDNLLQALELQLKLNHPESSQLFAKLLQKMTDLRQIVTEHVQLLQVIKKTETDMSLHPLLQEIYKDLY

[2] = target: T1, Peroxisome proliferator-activated receptor gamma; assay: Transactivation of PPARgamma (unknown origin) transfected in human DRO cells after 24 hrs by dual luciferase reporter gene assay; assay type: cell-based
[3] = Inhibition of cologenic growth of human DRO cells at 1 nM after 2 weeks by soft agar assay relative to control; assay type: functional; conditions: 336 h
[4] = target: T2, Peroxisome proliferator-activated receptor gamma (Homo sapiens) (UniProt P37231); assay: Transactivation of PPARgamma in human MKN45 cells assessed as decrease in vimentin gene expression at 10 to 100 nM after 72 hrs by quantitative PCR analysis; assay type: cell-based
T2 sequence (whole entry): T1 sequence (P37231 whole entry)
In short: (§1)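 MKN45 cells treated with compound for 72 h (N = 3 per concentration); cells washed in cold PBS, total RNA isolated, transcript levels measured by quantitative PCR and corrected to GAPDH; fold-induction expressed relative to control/baseline.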

[5] = target: T2, Peroxisome proliferator-activated receptor gamma (Homo sapiens); assay: Transactivation of PPARgamma in human MKN45 cells assessed as increase in adfp gene expression at 10 to 100 nM after 72 hrs by quantitative PCR analysis; assay type: cell-based; in short: as §1
[6] = target: T2, Peroxisome proliferator-activated receptor gamma (Homo sapiens); assay: Transactivation of PPARgamma in human MKN45 cells assessed as increase in angptl4 gene expression at 10 to 100 nM after 72 hrs by quantitative PCR analysis; assay type: cell-based; in short: as §1
[7] = target: T2, Peroxisome proliferator-activated receptor gamma (Homo sapiens); assay: Agonist activity at PPARgamma in human MKN45 cells assessed as cell differentiation at 100 nM after 5 days by Hoechst 33342 staining-based assay
In short: (§2)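 MKN45 cells grown in RPMI1640 with 10% FBS, penicillin/streptomycin, 37 °C, 5% CO2; seeded 2500 cells/well, exposed to compound (1-1000 nM, N = 3 per concentration) for 5 days. Hoechst 33342 nuclear stain, imaged; nuclear areas above 1,015.58 μm2 counted as aggregated clusters; aggregated-cluster area over total cell area gives aggregation rate, normalized to a reference agonist's maximum; EC50 at half-maximal activity.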

[8] = target: T2, Peroxisome proliferator-activated receptor gamma (Homo sapiens); assay: Agonist activity at PPARgamma in human MKN45 cells assessed as cell differentiation at 30 nM after 5 days by Hoechst 33342 staining-based assay relative to control; in short: as §2
Mus musculus = organism: Mus musculus; assay: Antidiabetic activity in db/db diabetic mouse model assessed as reduction in blood glucose levels relative to vehicle-treated control; assay type: functional; parameters: scale not given: the % may be the effect or the level left

| SMILES | EC50 [1] | other results |
| --- | --- | --- |
| Cc1cc(Oc2ccc3nc(COc4ccc(CC5SC(=O)NC5=O)cc4)n(C)c3c2)cc(C)c1N (configuration not stated) [EFATUTAZONE] | – | EC50 [2]: 1 nM; inhibition at 0.001 µM [3]: 63% |
| CCCCCS(=O)(=O)NC(=O)c1ccc2nc(C)n(Cc3ccc(Cl)cc3Cl)c2c1 [ATX08-001] | 163 nM | – |
| CCCc1nc2c(C)cccc2n1Cc1ccc2c(c1)COc1ccccc1/C2=C(\C)c1noc(=O)[nH]1 | – | Activity [4]: Active; Activity [5]: Active; Activity [6]: Active; Activity [7]: Active; Activity [8]: 94% |
| CCc1nc2c(C)cc(C)nc2n1Cc1ccc2c(c1)COc1ccccc1/C2=C(\C)c1noc(=O)[nH]1 | 84 nM | – |
| CCCc1nc2c(CO)cccc2n1Cc1ccc2c(c1)COc1ccccc1/C2=C(\C)c1noc(=O)[nH]1 | 33 nM | – |
| O=S(=O)(Nc1cc(Cl)c(Oc2cnc3ccccc3c2)c(Cl)c1)c1ccc(Cl)cc1Cl [INT131] | – | Activity (Mus musculus): 60% |
| CCCc1nc2ccccc2n1Cc1ccc2c(c1)COc1ccccc1/C2=C(\C)c1noc(=O)[nH]1 | 2.7 nM | – |

Continued, in another order:

| EC50 [1] | SMILES | other results |
| --- | --- | --- |
| 177 nM | CCc1nc2c(C)cc(C)nc2n1Cc1ccc2c(c1)CCc1ccccc1/C2=C(\C)c1noc(=O)[nH]1 | – |
| 593 nM | CCCc1nc(-c2ccncc2)cn1Cc1ccc2c(c1)COc1ccccc1/C2=C(\C)c1noc(=O)[nH]1 | – |
| 57 nM | CCCc1nc2c(C(=O)NCCO)cccc2n1Cc1ccc2c(c1)COc1ccccc1/C2=C(\C)c1noc(=O)[nH]1 | – |
| 166 nM | CCCc1nc2c(NS(C)(=O)=O)cccc2n1Cc1ccc2c(c1)COc1ccccc1/C2=C(\C)c1noc(=O)[nH]1 | – |
| 151 nM | CCCc1nc(-c2ccccc2)cn1Cc1ccc2c(c1)COc1ccccc1/C2=C(\C)c1noc(=O)[nH]1 | – |
